# Measurements as given in ChEMBL document CHEMBL1255409, “In vitro activity of ceftaroline against 623 diverse strains of anaerobic bacteria” (2010).
# Key:
# Format in all cases: functional
# Solobacterium moorei = assay: Antimicrobial activity against Solobacterium moorei under anaerobic conditions after 44 hrs by CLSI-M11-47 protocol based agar dilution method
# Procedure, shortened: (§1)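 Clinical isolates were stored at −70°C in 20% skim milk and identified phenotypically or by partial 16S rRNA sequencing. Each strain was subcultured twice from frozen stock. Cell paste from 48-h cultures was suspended in brucella broth to a 0.5 McFarland standard. About 10^5 CFU per spot were applied by Steers replicator to agar dilution plates prepared on the day of testing. Plates were incubated 44 h at 37°C in an anaerobic chamber. MIC was taken as the lowest concentration giving complete inhibition or marked reduction of growth versus the drug-free control.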
# Clostridium subterminale = assay: Antimicrobial activity against Clostridium subterminale under anaerobic conditions after 44 hrs by CLSI-M11-47 protocol based agar dilution method
# Procedure, shortened: (§2)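 Reference agar dilution per CLSI M11-A7 with plates made on test day. Clinical isolates were stored at −70°C in 20% skim milk, subcultured twice, and 48-h cell paste was suspended in brucella broth to 0.5 McFarland. About 10^5 CFU/spot was applied with a Steers replicator. Plates were incubated 44 h at 37°C anaerobically. MIC was the lowest concentration giving complete inhibition or marked growth reduction versus the drug-free control.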
# Clostridium tertium = assay: Antimicrobial activity against Clostridium tertium under anaerobic conditions after 44 hrs by CLSI-M11-47 protocol based agar dilution method; procedure, shortened: as §2
# [1] = test system: Prevotella melaninogenica; assay: Antimicrobial activity against Prevotella melaninogenica under anaerobic conditions after 44 hrs by CLSI-M11-47 protocol based agar dilution method; procedure, shortened: as §1
# [2] = test system: Clostridium celerecrescens; assay: Antimicrobial activity against Clostridium celerecrescens under anaerobic conditions after 44 hrs by CLSI-M11-47 protocol based agar dilution method; conditions: Lacrimispora celerecrescens; procedure, shortened: as §2
# Peptoniphilus lacrimalis = assay: Antimicrobial activity against Peptoniphilus lacrimalis under anaerobic conditions after 44 hrs by CLSI-M11-47 protocol based agar dilution method; procedure, shortened: as §1
# Prevotella buccae = assay: Antimicrobial activity against Prevotella buccae under anaerobic conditions after 44 hrs by CLSI-M11-47 protocol based agar dilution method; conditions: Segatella buccae; procedure, shortened: as §1
# Bacteroides caccae = assay: Antimicrobial activity against Bacteroides caccae under anaerobic conditions after 44 hrs by CLSI-M11-47 protocol based agar dilution method; procedure, shortened: as §2
# Prevotella corporis = assay: Antimicrobial activity against Prevotella corporis under anaerobic conditions after 44 hrs by CLSI-M11-47 protocol based agar dilution method; procedure, shortened: as §1
# Anaerococcus = assay: Antimicrobial activity against Anaerococcus sp. under anaerobic conditions after 44 hrs by CLSI-M11-47 protocol based agar dilution method; procedure, shortened: as §2
# [3] = test system: Bacteroides thetaiotaomicron; assay: Antimicrobial activity against Bacteroides thetaiotaomicron under anaerobic conditions after 44 hrs by CLSI-M11-47 protocol based agar dilution method; procedure, shortened: as §2
# Anaerococcus murdochii = assay: Antimicrobial activity against Anaerococcus murdochii under anaerobic conditions after 44 hrs by CLSI-M11-47 protocol based agar dilution method; procedure, shortened: as §2
# Prevotella bergensis = assay: Antimicrobial activity against Prevotella bergensis under anaerobic conditions after 44 hrs by CLSI-M11-47 protocol based agar dilution method; conditions: Hallella bergensis; procedure, shortened: as §1
# Anaerococcus octavius = assay: Antimicrobial activity against Anaerococcus octavius under anaerobic conditions after 44 hrs by CLSI-M11-47 protocol based agar dilution method; procedure, shortened: as §2
# Prevotella nanceiensis = assay: Antimicrobial activity against Prevotella nanceiensis under anaerobic conditions after 44 hrs by CLSI-M11-47 protocol based agar dilution method; conditions: Hoylesella nanceiensis; procedure, shortened: as §1
# Eubacterium cylindroides = assay: Antimicrobial activity against Eubacterium cylindroides under anaerobic conditions after 44 hrs by CLSI-M11-47 protocol based agar dilution method; conditions: Faecalitalea cylindroides; procedure, shortened: as §2
# Lacticaseibacillus casei = assay: Antimicrobial activity against Lactobacillus casei under anaerobic conditions after 44 hrs by CLSI-M11-47 protocol based agar dilution method; procedure, shortened: as §1
# [4] = test system: Parabacteroides distasonis; assay: Antimicrobial activity against Bacteroides distasonis under anaerobic conditions after 44 hrs by CLSI-M11-47 protocol based agar dilution method; procedure, shortened: as §2
# Bacteroides fragilis = assay: Antimicrobial activity against Bacteroides fragilis under anaerobic conditions after 44 hrs by CLSI-M11-47 protocol based agar dilution method; procedure, shortened: as §2
# Parabacteroides merdae = assay: Antimicrobial activity against Bacteroides merdae under anaerobic conditions after 44 hrs by CLSI-M11-47 protocol based agar dilution method; procedure, shortened: as §2
# Porphyromonas somerae = assay: Antimicrobial activity against Porphyromonas somerae under anaerobic conditions after 44 hrs by CLSI-M11-47 protocol based agar dilution method; procedure, shortened: as §1
# [5] = test system: Paraclostridium bifermentans; assay: Antimicrobial activity against Clostridium bifermentans under anaerobic conditions after 44 hrs by CLSI-M11-47 protocol based agar dilution method; procedure, shortened: as §2
# Clostridium baratii = assay: Antimicrobial activity against Clostridium baratii under anaerobic conditions after 44 hrs by CLSI-M11-47 protocol based agar dilution method
# [6] = test system: Paeniclostridium sordellii; assay: Antimicrobial activity against Clostridium sordellii under anaerobic conditions after 44 hrs by CLSI-M11-47 protocol based agar dilution method; conditions: Paraclostridium sordellii; procedure, shortened: as §2
# Anaerococcus vaginalis = assay: Antimicrobial activity against Anaerococcus vaginalis under anaerobic conditions after 44 hrs by CLSI-M11-47 protocol based agar dilution method; procedure, shortened: as §2
# Actinomyces turicensis = assay: Antimicrobial activity against Actinomyces turicensis under anaerobic conditions after 44 hrs by CLSI-M11-47 protocol based agar dilution method; conditions: Schaalia turicensis; procedure, shortened: as §2
# Clostridium butyricum = assay: Antimicrobial activity against Clostridium butyricum under anaerobic conditions after 44 hrs by CLSI-M11-47 protocol based agar dilution method
# Bacteroides uniformis = assay: Antimicrobial activity against Bacteroides uniformis under anaerobic conditions after 44 hrs by CLSI-M11-47 protocol based agar dilution method; procedure, shortened: as §2
# Clostridium citroniae = assay: Antimicrobial activity against Clostridium citroniae under anaerobic conditions after 44 hrs by CLSI-M11-47 protocol based agar dilution method; conditions: Enterocloster citroniae; procedure, shortened: as §2
# Prevotella bivia = assay: Antimicrobial activity against Prevotella bivia under anaerobic conditions after 44 hrs by CLSI-M11-47 protocol based agar dilution method; procedure, shortened: as §1
# Hoylesella loescheii = assay: Antimicrobial activity against Prevotella loescheii under anaerobic conditions after 44 hrs by CLSI-M11-47 protocol based agar dilution method; procedure, shortened: as §1
# Clostridium symbiosum = assay: Antimicrobial activity against Clostridium symbiosum under anaerobic conditions after 44 hrs by CLSI-M11-47 protocol based agar dilution method; procedure, shortened: as §2
compound,measurement,setting,value
Cc1ncc([N+](=O)[O-])n1CCO [METRONIDAZOLE],MIC50,Solobacterium moorei,0.5 µg/mL
same,MIC90,Solobacterium moorei,1 µg/mL
same,MIC50,Clostridium subterminale,0.5 µg/mL
same,MIC90,Clostridium subterminale,4 µg/mL
same,MIC50,Clostridium tertium,0.5 µg/mL
same,MIC90,Clostridium tertium,4 µg/mL
same,MIC50,[1],0.5 µg/mL
same,MIC90,[1],1 µg/mL
same,MIC50,[2],0.5 µg/mL
same,MIC90,[2],4 µg/mL
same,MIC50,Peptoniphilus lacrimalis,1 µg/mL
same,MIC90,Peptoniphilus lacrimalis,4 µg/mL
same,MIC50,Prevotella buccae,0.5 µg/mL
same,MIC90,Prevotella buccae,1 µg/mL
same,MIC50,Bacteroides caccae,1 µg/mL
same,MIC90,Bacteroides caccae,2 µg/mL
same,MIC50,Prevotella corporis,0.5 µg/mL
same,MIC90,Prevotella corporis,2 µg/mL
same,MIC50,Anaerococcus,1 µg/mL
same,MIC90,Anaerococcus,4 µg/mL
same,MIC50,[3],1 µg/mL
same,MIC90,[3],1 µg/mL
same,MIC50,Anaerococcus murdochii,1 µg/mL
same,MIC90,Anaerococcus murdochii,4 µg/mL
same,MIC50,Prevotella bergensis,0.5 µg/mL
same,MIC90,Prevotella bergensis,2 µg/mL
same,MIC50,Anaerococcus octavius,1 µg/mL
same,MIC90,Anaerococcus octavius,4 µg/mL
same,MIC50,Prevotella nanceiensis,0.5 µg/mL
same,MIC90,Prevotella nanceiensis,2 µg/mL
same,MIC50,Eubacterium cylindroides,0.5 µg/mL
same,MIC90,Eubacterium cylindroides,1 µg/mL
same,MIC50,Lacticaseibacillus casei,> 64 µg/mL
same,MIC90,Lacticaseibacillus casei,> 64 µg/mL
same,MIC50,[4],1 µg/mL
same,MIC90,[4],2 µg/mL
same,MIC50,Bacteroides fragilis,1 µg/mL
same,MIC90,Bacteroides fragilis,2 µg/mL
same,MIC50,Parabacteroides merdae,1 µg/mL
same,MIC90,Parabacteroides merdae,2 µg/mL
same,MIC50,Porphyromonas somerae,0.5 µg/mL
same,MIC90,Porphyromonas somerae,0.5 µg/mL
same,MIC50,[5],0.5 µg/mL
same,MIC90,[5],4 µg/mL
same,MIC50,Clostridium baratii,0.5 µg/mL
same,MIC90,Clostridium baratii,4 µg/mL
same,MIC50,[6],0.5 µg/mL
same,MIC90,[6],4 µg/mL
same,MIC50,Anaerococcus vaginalis,1 µg/mL
same,MIC90,Anaerococcus vaginalis,4 µg/mL
same,MIC50,Actinomyces turicensis,> 32 µg/mL
same,MIC90,Actinomyces turicensis,> 32 µg/mL
same,MIC50,Clostridium butyricum,0.5 µg/mL
same,MIC90,Clostridium butyricum,4 µg/mL
same,MIC50,Bacteroides uniformis,1 µg/mL
same,MIC90,Bacteroides uniformis,2 µg/mL
same,MIC50,Clostridium citroniae,0.06 µg/mL
same,MIC90,Clostridium citroniae,0.25 µg/mL
same,MIC50,Prevotella bivia,1 µg/mL
same,MIC90,Prevotella bivia,2 µg/mL
same,MIC50,Hoylesella loescheii,0.5 µg/mL
same,MIC90,Hoylesella loescheii,2 µg/mL
same,MIC50,Clostridium symbiosum,0.5 µg/mL
same,MIC90,Clostridium symbiosum,4 µg/mL
